Compound activity deposited in PubChem BioAssay by Johns Hopkins Ion Channel Center.
Most compounds without a hit are left out; they make up all but 3.7% or so of the library.
KCNQ1 act = potentiates or activates the human KCNQ1 potassium channel; CHO-K1 KCNQ1, thallium flux FluxOR fluorescence; stronger effect = higher value; 310,000 compounds, 0.35% hits; P51787; B-score at 10 µM; AID 2648;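 active = fluorescence ratio B-score, a plate-corrected score, at least three library SD, with initial intensity B-score within 5 SD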
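System: CHO-K1 cells stably expressing KCNQ1 / Medium: assay buffer for compound exposure, DMSO matched across wells / Reagent: thallium- and potassium-containing depolarizing buffer / Compound: one concentration, matched DMSO / Incubation: 20 min compound pretreatment at room temperature / Measured by: kinetic FluxOR fluorescence, 10 s baseline plus 110 s post-stimulus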
KCNK9 inh = blocks the human KCNK9 two-pore domain potassium channel; HEK293 KCNK9, FluxOR thallium flux fluorescence; stronger effect = lower value; B-score at 10 µM; 310,000 compounds, 1.2% hits; Q9NPC2;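 active = ratio B-score over 3 SD below the library mean, with starting fluorescence within 5 SD of its mean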;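 also: negative B-score means less thallium flux so channel inhibition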
hERG rescue = hERG (human) protection from proarrhythmic block; Q12809; CHO-hERG, FluxOR thallium flux, dofetilide IC70 present; activation (rescue from dofetilide block), less the hit threshold, % at 10 µM; 310,000 compounds, 0.51% hits; AID 1511;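 active = activation above the mean of controls blocked by dofetilide plus 5 SD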;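 also: thallium influx through hERG after potassium depolarization seen as dye fluorescence rise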
Target sequence (Q12809 whole entry, looked up): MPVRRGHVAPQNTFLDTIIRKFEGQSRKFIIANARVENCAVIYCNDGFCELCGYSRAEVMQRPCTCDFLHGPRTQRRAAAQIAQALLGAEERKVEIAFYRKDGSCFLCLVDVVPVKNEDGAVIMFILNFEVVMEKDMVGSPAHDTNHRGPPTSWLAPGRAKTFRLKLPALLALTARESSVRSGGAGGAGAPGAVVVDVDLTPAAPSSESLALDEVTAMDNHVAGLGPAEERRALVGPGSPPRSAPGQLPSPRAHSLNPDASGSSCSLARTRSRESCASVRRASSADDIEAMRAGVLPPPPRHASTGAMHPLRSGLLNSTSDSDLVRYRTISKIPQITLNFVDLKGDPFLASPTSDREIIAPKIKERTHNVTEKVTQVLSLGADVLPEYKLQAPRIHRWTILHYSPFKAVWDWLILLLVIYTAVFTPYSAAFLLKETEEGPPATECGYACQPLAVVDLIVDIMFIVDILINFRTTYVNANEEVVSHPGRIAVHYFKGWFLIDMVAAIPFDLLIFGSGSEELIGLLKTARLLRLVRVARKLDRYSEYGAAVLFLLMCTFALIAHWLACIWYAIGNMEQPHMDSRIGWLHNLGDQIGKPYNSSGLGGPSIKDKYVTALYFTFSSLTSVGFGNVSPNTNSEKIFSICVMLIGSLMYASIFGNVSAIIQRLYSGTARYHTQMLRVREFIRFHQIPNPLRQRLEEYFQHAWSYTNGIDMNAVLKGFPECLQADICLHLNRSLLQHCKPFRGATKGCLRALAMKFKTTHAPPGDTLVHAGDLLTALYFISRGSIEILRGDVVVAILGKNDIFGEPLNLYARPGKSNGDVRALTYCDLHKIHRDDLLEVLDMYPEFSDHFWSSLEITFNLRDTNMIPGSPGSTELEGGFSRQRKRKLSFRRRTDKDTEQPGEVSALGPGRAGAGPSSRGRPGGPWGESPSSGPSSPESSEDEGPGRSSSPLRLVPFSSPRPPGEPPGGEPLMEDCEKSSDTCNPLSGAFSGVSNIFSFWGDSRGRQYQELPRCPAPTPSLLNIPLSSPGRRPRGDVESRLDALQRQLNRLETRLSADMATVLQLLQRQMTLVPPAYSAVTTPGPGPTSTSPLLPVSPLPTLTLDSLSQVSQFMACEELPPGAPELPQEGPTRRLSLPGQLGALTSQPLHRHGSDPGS
KCNQ1 block = blocks the human KCNQ1 potassium channel; P51787; CHO-K1 KCNQ1, FluxOR thallium flux fluorescence; stronger effect = higher value; B-score at 10 µM; 310,000 compounds, 1.3% hits; AID 2642;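 active = compounds whose thallium flux B-score, printed positive for inhibition, exceeds three library SD while starting fluorescence stays within three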;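 also: channel opened by potassium depolarization with thallium stimulus after 20 min compound exposure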
Kir21 block = inhibitors of mouse Kir2.1 inward-rectifier potassium channel. P35561. HEK293-Kir2.1, FluxOR thallium flux fluorescence; stronger effect = lower value. B-score at 10 µM. 310,000 compounds, 0.85% hits;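 active = fluorescence ratio B-score at or below minus 3 SD of library scores, with starting-brightness B-score within 2 SD, cut at about -4.2 in these data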;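 also: channel flux triggered by added potassium and thallium sulfate stimulus; B-score of peak minus minimum fluorescence over baseline after thallium stimulus; more negative B-score means stronger Kir2.1 block with less thallium influx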
KCNK3 block = human KCNK3 channel inhibition, primary screen | O14649 | 340,000 compounds, 0.84% hits | CHO-KCNK3 thallium flux, FluxOR fluorescence; stronger effect = lower value | B-score at 10 µM;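 active = B-score under library mean minus 4 SD, starting fluorescence ratio at most library mean plus 5 SD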;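 also: more negative B-score means stronger inhibition of thallium flux through KCNK3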
KCNK9 inh conf = confirmation of human KCNK9 potassium channel inhibitors | 4,900 compounds, 43% hits | inhibition, % at 10 µM | HEK293 KCNK9 cells, FluxOR thallium flux fluorescence | shares compounds with KCNK9 inh | AID 492992;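 active = thallium signal inhibited by more than 5 SD of the compound-free buffer control wells, on both duplicate plates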
Kir21 sel = mouse Kir2.1 off-target activity of KCNK9 modulators; shares compounds with KCNK9 inh; Kir2.1 cells, FluxOR thallium flux fluorescence; inhibition, % at 10 µM; 4,900 compounds, 4% hits; AID 492993;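 active = thallium signal drop more than 5 SD beyond the mean of the no-compound control wells, seen in both duplicate plates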;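 also: signal is fluorescence rise after thallium addition divided by baseline fluorescence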
HEK293 Tl ctr = second counter-screen for KCNK9 modulators: effect in non-induced cells. shares compounds with KCNK9 inh. non-induced KCNK9-HEK293, FluxOR thallium flux. inhibition, % at 10 µM. 4,900 compounds, 40% hits. AID 492997;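 active = thallium signal drop beyond 5 SD of the untreated control mean, on both duplicate plates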
KCNK3 confirm = human KCNK3 channel inhibition, confirmation assay; CHO-KCNK3 thallium flux, FluxOR fluorescence; 0% buffer, 100% carvedilol maximal block; AID 651638; shares compounds with KCNK3 block; ratio percent of control, % at 10 µM; 2,400 compounds, 99% hits;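 active = ratio percent of control, averaged over triplicates, above buffer control mean plus 5 SD, cut at about 64% in these data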;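 also: ratio is the fluorescence rise from min to max over baseline after thallium stimulus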
KCNK3 uninduced = KCNK3 inhibitor counter-screen hit in non-induced cells | shares compounds with KCNK3 block | non-induced KCNK3 parental cells, FluxOR thallium flux; stronger effect = lower value | thallium flux ratio (lower = more inhibition) at 10 µM | 2,400 compounds, 40% hits | AID 651747;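 active = thallium flux ratio, averaged over three wells, more than 5 SD below the buffer control mean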;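 also: host cells are CHO cells without KCNK3 induction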
A number is an active result; 0 = inactive; - = no result shown.

SMILES	KCNQ1 act	KCNK9 inh	hERG rescue	KCNQ1 block	Kir21 block	KCNK3 block	KCNK9 inh conf	Kir21 sel	HEK293 Tl ctr	KCNK3 confirm	KCNK3 uninduced
CCOC(=O)CC(NC(=O)c1cccc2c1C(=O)N(Cc1cccnc1)C2)c1ccc(OC(C)C)cc1 (centres undefined)	0	0	0	0	0	0	0	0	0	-	-
COC(=O)c1cc(OC)c(OC)cc1NC(=S)N1CCN(C/C=C/c2ccccc2)CC1	0	0	0	0	0	0	0	0	0	-	-
CCCc1nc(SCC(=O)c2ccc(OC)cc2)c2ccccc2n1	0	-19	0	0	0	-11	78%	0	27%	108	0.16
Clc1ccc(CSc2nnc(-c3sccc3-n3cccc3)o2)cc1	0	-14	0	6	0	-9.2	50%	0	0	101	0
Cc1c(C)n(C(=O)CN2CCN(c3ccccc3)CC2)c2ccccc12	0	0	0	0	0	-10	0	0	0	83	0
N#Cc1ccsc1NC(=O)CN1CCN(c2ccc(O)cc2)CC1	0	0	0	0	0	0	-	-	-	-	-
C=CCOc1c(CCC)cc(CCC)cc1C(N)=O	0	-9.38	0	0	0	-9.81	60.5%	0	32.5%	118.7	0.152
C=CC[n+]1c(/C=C2\C=Cc3cc(C)ccc3N2CC)ccc2ccccc21	0	-13.3	0	16	-6.53	-16.1	78.5%	88.0%	63.0%	146.3	0.112
Cc1cc(C)nc(NC(=NCCc2c[nH]c3ccccc23)NC(=O)c2ccco2)n1	0	-15	0	0	0	-9	30%	0	0	135	0.15
CC(C)(C)c1cc(OC(=O)c2ccccc2F)ccc1O	0	-10	0	0	0	0	34%	0	39%	100	0
Cc1ccccc1C(=O)NC1CC2CCCC(C1)N2Cc1ccccc1 (centres undefined)	0	0	0	0	0	0	0	0	0	-	-
CC(=O)c1ccc(-c2ccc(C(=O)N(C)Cc3nc4ccccc4c(=O)[nH]3)o2)cc1	-	-	-	-	-	0	-	-	-	-	-
Cc1cc(C)n(-c2ccc(C(=O)N3CCN(c4ccccn4)CC3)cc2)n1	-	-	-	-	-	0	-	-	-	-	-
CN(N=Nc1cccc([N+](=O)[O-])c1)c1cccc([N+](=O)[O-])c1	0	-11	0	0	0	0	0	0	34%	90	0
Cc1c(N=C2N=C(NC(=O)c3cccs3)c3ccccc32)c(=O)n(-c2ccccc2)n1C	0	-9.17	0	0	0	-9.92	56.0%	0	56.0%	141.3	0.101
CCCCN(CCCC)S(=O)(=O)c1ccc(NC(=O)c2cccs2)cc1	0	-8.64	0	0	0	0	48.0%	0	44.0%	120.7	0.154
Cc1ccc2c(c1)N(C(=O)CCC(=O)N1CCN(c3cccc(C)c3C)CC1)CCO2	0	0	0	0	0	0	0	0	0	-	-
C/C(=N\NC(=O)COc1ccc(C(C)(C)C)cc1)c1cc2ccccc2o1	0	0	0	0	0	0	0	0	0	-	-
CC(C)c1ccccc1NC(=O)c1cccc(NC(=O)c2ccccc2)c1	0	-10	0	0	0	-10	40%	0	0	106	0
CCOc1ccccc1CNC(=O)C1CCN(c2nnc(C)c3c(C)n(-c4ccc(C)cc4)nc23)CC1	0	0	0	0	0	0	-	-	-	-	-
Cc1ccc2oc(-c3cccc(NC(=S)NC(=O)/C=C/c4ccco4)c3)nc2c1	0	0	0	0	0	0	0	0	0	-	-
